Assay results taken from ChEMBL document CHEMBL2062453, “Lead optimization through VLAK protocol: new annelated pyrrolo-pyrimidine derivatives as antitumor agents” (2012).

Tests used:
Format in all cases: functional
HT-29 = test: Cytotoxicity against human HT-29 cells assessed as cell growth at 10 uM after 48 hrs by SRB assay relative to control; conditions: HT-29, 48 h, read-out: Activity
Outline: (§1)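 NCI primary screen of about 60 human tumour lines. Cells inoculated and preincubated, then a single test concentration added and cultures incubated 48 h. Result given as percent growth (G%) of treated versus untreated control cells.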

TK-10 = test: Cytotoxicity against human TK10 cells assessed as cell growth at 10 uM after 48 hrs by SRB assay relative to control; conditions: TK-10, 48 h, read-out: Activity
Outline: (§2)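 NCI single-dose primary screen across about 60 human tumour lines. Each line was inoculated and preincubated on microtiter plates, then exposed to one concentration of agent for 48 h. Growth is reported as percent growth (G%) of treated cells versus untreated control cells.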

HOP-62 = test: Cytotoxicity against human HOP62 cells assessed as cell growth at 10 uM after 48 hrs by SRB assay relative to control; conditions: HOP-62, 48 h, read-out: Activity; outline: as §1
HL-60(TB) = test: Cytotoxicity against human HL-60(TB) cells assessed as cell growth at 10 uM after 48 hrs by SRB assay relative to control; conditions: HL-60, 48 h, read-out: Activity
SK-MEL-2 = test: Cytotoxicity against human SK-MEL-2 cells assessed as cell growth at 10 uM after 48 hrs by SRB assay relative to control; conditions: SK-MEL-2, 48 h, read-out: Activity
Hs-578T = test: Cytotoxicity against human Hs578T cells assessed as cell growth at 10 uM after 48 hrs by SRB assay relative to control; conditions: read-out: Activity; outline: as §1
CAKI-1 = test: Cytotoxicity against human Caki1 cells assessed as cell growth at 10 uM after 48 hrs by SRB assay relative to control; conditions: CAKI-1, 48 h, read-out: Activity; outline: as §1
A498 = test: Cytotoxicity against human A498 cells assessed as cell growth at 10 uM after 48 hrs by SRB assay relative to control; conditions: A498, 48 h, read-out: Activity; outline: as §1
RPMI-8226 = test: Cytotoxicity against human RPMI8226 cells assessed as cell growth at 10 uM after 48 hrs by SRB assay relative to control; conditions: RPMI-8226, 48 h, read-out: Activity
SF-268 = test: Cytotoxicity against human SF268 cells assessed as cell growth at 10 uM after 48 hrs by SRB assay relative to control; conditions: SF-268, 48 h, read-out: Activity
SK-OV-3 = test: Cytotoxicity against human SKOV3 cells assessed as cell growth at 10 uM after 48 hrs by SRB assay relative to control; conditions: SK-OV-3, 48 h, read-out: Activity
OVCAR-3 = test: Cytotoxicity against human OVCAR3 cells assessed as cell growth at 10 uM after 48 hrs by SRB assay relative to control; conditions: OVCAR-3, 48 h, read-out: Activity
NCI-H522 = test: Cytotoxicity against human NCI-H522 cells assessed as cell growth at 10 uM after 48 hrs by SRB assay relative to control; conditions: NCI-H522, 48 h, read-out: Activity
MDA-MB-435 = test: Cytotoxicity against human MDA-MB-435 cells assessed as cell growth at 10 uM after 48 hrs by SRB assay relative to control; conditions: MDA-MB-435, 48 h, read-out: Activity
MDA-MB-231 = test: Cytotoxicity against human MDA-MB-231 cells assessed as cell growth at 10 uM after 48 hrs by SRB assay relative to control; conditions: MDA-MB-231, 48 h, read-out: Activity; outline: as §1
SN12C = test: Cytotoxicity against human SN12C cells assessed as cell growth at 10 uM after 48 hrs by SRB assay relative to control; conditions: read-out: Activity
MOLT-4 = test: Cytotoxicity against human MOLT4 cells assessed as cell growth at 10 uM after 48 hrs by SRB assay relative to control; conditions: MOLT-4, 48 h, read-out: Activity
NCI-H322M = test: Cytotoxicity against human NCI-H322M cells assessed as cell growth at 10 uM after 48 hrs by SRB assay relative to control; conditions: read-out: Activity
HCC 2998 = test: Cytotoxicity against human HCC2998 cells assessed as cell growth at 10 uM after 48 hrs by SRB assay relative to control; conditions: HCC 2998, 48 h, read-out: Activity; outline: as §1
BT-549 = test: Cytotoxicity against human BT549 cells assessed as cell growth at 10 uM after 48 hrs by SRB assay relative to control; conditions: BT-549, 48 h, read-out: Activity; outline: as §1
OVCAR-8 = test: Cytotoxicity against human OVCAR8 cells assessed as cell growth at 10 uM after 48 hrs by SRB assay relative to control; conditions: OVCAR-8, 48 h, read-out: Activity
HCT-116 = test: Cytotoxicity against human HCT116 cells assessed as cell growth at 10 uM after 48 hrs by SRB assay relative to control; conditions: HCT-116, 48 h, read-out: Activity; outline: as §1
SNB-19 = test: Cytotoxicity against human SNB19 cells assessed as cell growth at 10 uM after 48 hrs by SRB assay relative to control; conditions: SNB-19, 48 h, read-out: Activity
UACC-62 = test: Cytotoxicity against human UACC62 cells assessed as cell growth at 10 uM after 48 hrs by SRB assay relative to control; conditions: UACC-62, 48 h, read-out: Activity; outline: as §2
SK-MEL-28 = test: Cytotoxicity against human SK-MEL-28 cells assessed as cell growth at 10 uM after 48 hrs by SRB assay relative to control; conditions: SK-MEL-28, 48 h, read-out: Activity
SW-620 = test: Cytotoxicity against human SW620 cells assessed as cell growth at 10 uM after 48 hrs by SRB assay relative to control; conditions: SW-620, 48 h, read-out: Activity; outline: as §2

Row | Structure (SMILES) | growth at 10 µM (HT-29) [%] | growth at 10 µM (TK-10) [%] | growth at 10 µM (HOP-62) [%] | growth at 10 µM (HL-60(TB)) [%] | growth at 10 µM (SK-MEL-2) [%] | growth at 10 µM (Hs-578T) [%] | growth at 10 µM (CAKI-1) [%] | growth at 10 µM (A498) [%] | growth at 10 µM (RPMI-8226) [%] | growth at 10 µM (SF-268) [%] | growth at 10 µM (SK-OV-3) [%] | growth at 10 µM (OVCAR-3) [%] | growth at 10 µM (NCI-H522) [%] | growth at 10 µM (MDA-MB-435) [%] | growth at 10 µM (MDA-MB-231) [%] | growth at 10 µM (SN12C) [%] | growth at 10 µM (MOLT-4) [%] | growth at 10 µM (NCI-H322M) [%] | growth at 10 µM (HCC 2998) [%] | growth at 10 µM (OVCAR-8) [%] | further results
1 | CCOC(=O)CCCn1c(C)c(C)c2c1N=C(SC)N1CC(=O)N=C21 | 109 | 135 | 112 | 94 | 113 | 120 | 108 | 115 | 95 | 132 | 127 | 162 | 97 | 122 | 112 | 110 | 98 | 111 | 129 | 113 | growth at 10 µM (BT-549): 119%; growth at 10 µM (HCT-116): 111%; growth at 10 µM (SNB-19): 108%; growth at 10 µM (UACC-62): 106%; growth at 10 µM (SK-MEL-28): 114%; growth at 10 µM (SW-620): 110%
2 | CSC1=Nc2c(c(C)c(-c3ccccc3)n2CCCC(=O)O)C2=NC(=O)CN12 | 97 | 135 | 88 | 83 | 117 | 106 | 70 | 109 | 88 | 96 | 114 | 109 | 84 | 107 | 107 | 105 | 87 | 131 | 106 | 98 | growth at 10 µM (BT-549): 94%; growth at 10 µM (HCT-116): 96%; growth at 10 µM (SNB-19): 104%; growth at 10 µM (UACC-62): 95%; growth at 10 µM (SK-MEL-28): 84%; growth at 10 µM (SW-620): 94%
3 | CSC1=Nc2c(c(C)c(C)n2CCCC(=O)O)C2=NC(=O)CN12 | 108 | 121 | 98 | 95 | 111 | 114 | 112 | 86 | 110 | 114 | 113 | 113 | 94 | 119 | 100 | 115 | 103 | 112 | 118 | 111 | growth at 10 µM (BT-549): 105%; growth at 10 µM (HCT-116): 111%; growth at 10 µM (SNB-19): 107%; growth at 10 µM (UACC-62): 111%; growth at 10 µM (SK-MEL-28): 110%; growth at 10 µM (SW-620): 110%
4 | CSC1=Nc2c(c(C)c(C)n2CCCC(=O)NCCc2cnc[nH]2)C2=NC(=O)CN12 | 95 | 139 | 109 | 100 | 121 | 117 | 111 | 107 | 87 | 130 | 127 | 165 | 83 | 116 | 110 | 100 | 97 | 111 | 118 | 108 | growth at 10 µM (BT-549): 120%; growth at 10 µM (HCT-116): 96%; growth at 10 µM (SNB-19): 102%; growth at 10 µM (UACC-62): 100%; growth at 10 µM (SK-MEL-28): 113%; growth at 10 µM (SW-620): 104%
5 | CSC1=Nc2c(c(C)c(-c3ccccc3)n2CCCN2CCN(C)CC2)C2=NC(=O)CN12 | 98 | 127 | 89 | 91 | 92 | 75 | 92 | 93 | 66 | 88 | 96 | 96 | 85 | 105 | 82 | 96 | 79 | 97 | 100 | 93 | growth at 10 µM (HCT-116): 93%; growth at 10 µM (SNB-19): 96%; growth at 10 µM (UACC-62): 87%; growth at 10 µM (SK-MEL-28): 103%; growth at 10 µM (SW-620): 101%
